Compounds with a hit are over-represented: about 27% of the library has one in this group of screens.
Rev-RRE block: HIV Rev-RRE protein-RNA interaction inhibition; P05866; Rev peptide-RRE RNA binding, FRET; inhibition, % at 8 µM; hit rate 0.79% among 97,000; AID 704;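 active means inhibition above the screen-wide mean plus 3 SD, cut at about 35% in these data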;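 further: 0% = median DMSO wells and 100% = median Neomycin B control wells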
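Test system: labelled RRE RNA duplex and labelled Rev peptide. Times: 5 min compound–RNA preincubation, then 15 min with peptide, 25 °C. Doses: single-dose 8 µM. Measured by: FRET, excitation 480 nm, emission 540 nm donor and 671 nm acceptor. Measure: % inhibition of FRET ratio versus controls.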
Cav3 T inh: blocks human Cav3.2 T-type calcium channel | AID 449739 | B-score at 10 µM | Cav3.2-expressing cells, Fluo-4 calcium fluorescence FDSS; stronger effect = lower value | hit rate 4% among 100,000 | O95180;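 active means single-dose well whose peak fluorescence ratio is a statistical outlier from its plate by either plate-standardised score or position-corrected B-score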
Target sequence (O95180 whole entry, looked up): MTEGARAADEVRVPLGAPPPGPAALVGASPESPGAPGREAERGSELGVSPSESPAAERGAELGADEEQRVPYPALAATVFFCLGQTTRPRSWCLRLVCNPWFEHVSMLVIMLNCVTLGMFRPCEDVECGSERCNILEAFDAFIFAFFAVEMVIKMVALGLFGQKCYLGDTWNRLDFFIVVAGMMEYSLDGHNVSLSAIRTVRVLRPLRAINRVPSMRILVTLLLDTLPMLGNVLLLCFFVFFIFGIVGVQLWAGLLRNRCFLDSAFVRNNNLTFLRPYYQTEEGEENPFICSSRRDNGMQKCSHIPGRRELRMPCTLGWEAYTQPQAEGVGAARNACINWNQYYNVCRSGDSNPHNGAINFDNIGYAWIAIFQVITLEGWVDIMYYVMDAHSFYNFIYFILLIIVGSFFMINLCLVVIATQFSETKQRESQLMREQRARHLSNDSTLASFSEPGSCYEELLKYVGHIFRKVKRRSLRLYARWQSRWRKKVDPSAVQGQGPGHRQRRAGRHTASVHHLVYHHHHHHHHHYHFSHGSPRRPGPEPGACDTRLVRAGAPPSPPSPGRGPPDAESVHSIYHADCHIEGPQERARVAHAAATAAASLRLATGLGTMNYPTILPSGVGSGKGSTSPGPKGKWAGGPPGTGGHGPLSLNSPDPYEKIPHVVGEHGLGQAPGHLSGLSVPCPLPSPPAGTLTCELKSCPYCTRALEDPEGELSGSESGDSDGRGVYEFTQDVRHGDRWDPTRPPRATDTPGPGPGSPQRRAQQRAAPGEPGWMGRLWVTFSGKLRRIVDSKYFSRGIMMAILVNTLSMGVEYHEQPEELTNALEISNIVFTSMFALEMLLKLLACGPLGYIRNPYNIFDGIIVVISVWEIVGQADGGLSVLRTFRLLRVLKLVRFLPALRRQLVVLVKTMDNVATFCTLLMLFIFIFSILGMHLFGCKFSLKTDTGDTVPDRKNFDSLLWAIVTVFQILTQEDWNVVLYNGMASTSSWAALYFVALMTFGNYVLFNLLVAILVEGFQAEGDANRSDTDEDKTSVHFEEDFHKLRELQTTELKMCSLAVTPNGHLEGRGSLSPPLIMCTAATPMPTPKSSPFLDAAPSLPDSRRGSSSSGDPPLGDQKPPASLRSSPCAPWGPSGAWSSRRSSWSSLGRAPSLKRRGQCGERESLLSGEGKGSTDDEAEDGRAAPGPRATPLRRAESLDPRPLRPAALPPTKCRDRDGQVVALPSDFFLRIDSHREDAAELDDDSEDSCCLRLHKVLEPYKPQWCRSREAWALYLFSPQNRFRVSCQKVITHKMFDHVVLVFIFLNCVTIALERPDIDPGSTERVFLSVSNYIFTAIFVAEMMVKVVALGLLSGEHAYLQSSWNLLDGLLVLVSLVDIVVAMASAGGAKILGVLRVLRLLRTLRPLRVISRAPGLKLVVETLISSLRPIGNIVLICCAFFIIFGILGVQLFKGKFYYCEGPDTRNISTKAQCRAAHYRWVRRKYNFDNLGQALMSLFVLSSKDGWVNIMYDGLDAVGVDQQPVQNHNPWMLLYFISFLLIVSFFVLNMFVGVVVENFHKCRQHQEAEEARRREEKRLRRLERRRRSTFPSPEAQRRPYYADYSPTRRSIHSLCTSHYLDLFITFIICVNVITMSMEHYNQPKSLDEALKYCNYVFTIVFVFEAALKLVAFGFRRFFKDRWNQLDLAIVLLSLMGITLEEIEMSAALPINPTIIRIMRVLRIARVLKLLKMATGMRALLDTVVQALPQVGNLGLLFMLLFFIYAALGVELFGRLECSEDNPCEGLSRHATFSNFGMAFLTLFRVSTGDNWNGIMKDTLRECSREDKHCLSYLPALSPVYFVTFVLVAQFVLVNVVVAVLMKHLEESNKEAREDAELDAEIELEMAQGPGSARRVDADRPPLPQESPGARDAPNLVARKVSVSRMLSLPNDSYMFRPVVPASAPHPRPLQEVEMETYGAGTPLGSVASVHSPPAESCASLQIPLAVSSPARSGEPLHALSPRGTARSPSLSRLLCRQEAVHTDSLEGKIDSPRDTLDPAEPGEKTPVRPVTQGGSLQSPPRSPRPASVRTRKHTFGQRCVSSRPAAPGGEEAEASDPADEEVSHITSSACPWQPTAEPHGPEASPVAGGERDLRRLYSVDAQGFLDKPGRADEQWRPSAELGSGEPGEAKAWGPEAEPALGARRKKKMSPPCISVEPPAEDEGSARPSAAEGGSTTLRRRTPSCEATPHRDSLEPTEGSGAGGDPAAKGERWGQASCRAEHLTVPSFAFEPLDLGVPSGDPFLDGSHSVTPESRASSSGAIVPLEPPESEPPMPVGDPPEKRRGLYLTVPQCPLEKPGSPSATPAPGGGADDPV
CYP2C9 act: CYP2C9 (human) activation; P11712; recombinant CYP2C9, luciferin-H conversion, luminescence; stronger effect = higher value; factor 1 = untreated enzyme, 0 = blocked; activation factor at 5 µM; hit rate 1.4% among 96,000; AID 1024;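 active means activation factor of 2 or more for CYP2C9 at a 5 µM dose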;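 further: 0 = sulfaphenazole-blocked wells and 1 = vehicle-only wells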
CYP2C9 inh: blocks human cytochrome P450 2C9; P11712; CYP2C9 Supersomes, luciferin-H conversion, luminescence; inhibition, % at 5 µM; hit rate 20% among 96,000;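 active means blocking of liver enzyme CYP2C9 beyond about 50% at 5 µM, limit read from the data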
CYP2C19 activ: cytochrome P450 2C19 (human) activation | activation factor at 5 µM | recombinant CYP2C19, luciferin-H EGE luminescence; stronger effect = higher value; 0 = fully inhibited enzyme, 1 = untreated enzyme | AID 1025 | 96,000 tested, under 10 active;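 active means activation factor of at least 2 at 5 µM in the primary screen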;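 further: 0 = wells with 2.5 mM tranylcypromine and 1 = vehicle-only wells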
CYP2C19 inhib: human CYP2C19 inhibition; P33261; CYP2C19 Supersomes, luciferin-H EGE luminescence, 30 min; inhibition, % at 5 µM; hit rate 21% among 96,000;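 active means CYP2C19 inhibition above a set limit at 5 µM in the primary screen, cut at about 50% in these data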;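 further: plate controls were negative control wells for no effect and 2.5 mM tranylcypromine positive control for full effect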
* marks the source's active call; other numbers are inactive results; nt = no result shown.

SMILES | Rev-RRE block | Cav3 T inh | CYP2C9 act | CYP2C9 inh | CYP2C19 activ | CYP2C19 inhib
O=C(NCCNC(=O)c1cc(OCC(F)(F)F)ccc1OCC(F)(F)F)Nc1cccc(C(F)(F)F)c1 | 20 | -8* | 0.3 | 67* | 0.6 | 41
Cc1ccc(CNS(=O)(=O)/C=C/c2ccc3c(c2)OCO3)cc1 | -2 | -1.7 | 0.8 | 19 | 0 | 99*
COc1cc(S(=O)(=O)NCC2OCCc3ccccc32)ccc1-n1cnnn1 (stereo unspecified) | 7 | -0.31 | 0.5 | 53* | 0.1 | 91*
C=C(C)COc1ccc(-c2nc(N)ncc2-c2ccc(OC)cc2)c(O)c1 | 21 | -0.29 | 0.5 | 52* | 0.6 | 36
Cc1ccc(C)c(Cn2c(C(=O)OC(C)C)cc3c2ccn3C)c1 | -2 | -3.4 | 0.7 | 35 | 0.4 | 55*
CCc1nnc(NC(=O)c2ccc(S(=O)(=O)N(CC)CC)cc2)s1 | 2 | 0.5 | nt | nt | nt | nt
CS(=O)(=O)N1CCN(c2ccccc2NC(=O)Cc2ccccc2)CC1 | 0 | 1.4 | 0.5 | 50 | 0.4 | 62*
CCOc1ccc(-c2nnc(-c3ccc(OC)cc3)o2)cc1 | -7 | -0.47 | nt | nt | nt | nt
CCC(C)N(NC(C)=O)c1nc(Cl)nc(NC(C)C)n1 (stereo unspecified) | 1 | 1.6 | 1 | 2 | 1 | -5
O=C(COC(=O)c1cccnc1)Nc1ccccc1 | 5 | 0.12 | nt | nt | nt | nt
CCN(CC)c1ccc(C(=O)OCc2cc(=O)oc3cc(O)ccc23)cc1 | 7 | -0.86 | 2* | -100 | 0.1 | 94*
Cc1ccc(Nc2nc(C(=O)NCCCN3CCOCC3)cs2)cc1 | 2 | nt | 0.7 | 26 | 0.7 | 28
O=C(COc1ccc(Cl)cc1)Nc1ncccn1 | 1 | 0.25 | 1.1 | -10 | 0.8 | 19
O=C(COC(=O)c1ccco1)Nc1ccccc1 | 0 | 1.3 | 0.8 | 18 | 0.4 | 58*
C=CCn1c(Cc2cccs2)nnc1SCC(=O)Nc1ccc(OC)cc1 | -1 | -0.45 | 0.8 | 23 | 0.8 | 21
CCCc1nn2c(=O)c(C(c3ccc(C)cc3)c3c(O)nc4sc(CCC)nn4c3=O)c(O)nc2s1 | 0 | -0.81 | 1 | 0 | 1 | 2
O=C(Nc1ccc(Cl)c(Cl)c1)c1ccncc1 | -2 | 0.87 | 0.5 | 54* | 0 | 96*
Cc1ccc(O)c(N=CC2=C(O)c3ccccc3C2=O)c1 | 20 | -0.021 | 0.2 | 79* | 0.5 | 50
Cc1nc2ccc(NS(=O)(=O)c3ccc4c(c3)OCCO4)cc2s1 | 4 | -1.2 | 0 | 98* | 0 | 98*
CC(C)c1ccc(C(=O)CSc2n[nH]c(-c3ccncc3)n2)cc1 | 3 | 2.3 | 0.1 | 94* | 0.1 | 93*
COCCNc1nc(SCC(=O)N2CCN(c3ccccc3OC)CC2)nc2ccccc12 | 5 | nt | 0.6 | 43 | 0.7 | 31
CCn1c(=O)c(=O)[nH]c2cc(C(=O)NC3CCCc4ccccc43)ccc21 (stereo unspecified) | nt | 0.11 | 0.9 | 6 | 0.9 | 7
CCN1C(=O)CC(C(=O)NC)SC1=Nc1cc(Cl)c(O)c(Cl)c1 (stereo unspecified) | 7 | 0.87 | 0.8 | 19 | 0.9 | 7
Cc1ncoc1C(=O)Nc1ccc2c(c1)OCCO2 | 4 | 0.31 | 0.8 | 16 | 0.6 | 35
COc1cccc(/C=N/NC(=O)c2ccc(OCc3cccc(Br)c3)cc2)c1 | 8 | -6* | 0.2 | 84* | 0.5 | 50
SMILES | Rev-RRE block | Cav3 T inh | CYP2C9 act | CYP2C9 inh | CYP2C19 activ | CYP2C19 inhib
Clc1ccc(Nc2ccc(-n3ccnc3)nn2)cc1Cl | 6 | -0.44 | 0 | 99* | 0 | 100*
C[C@@H](O)C1NC(=O)[C@H](CCCCN)NC(=O)c2cc([N+](=O)[O-])cc(I)c2NCCC[C@@H](C(N)=O)NC1=O (stereo partly specified) | nt | 0.31 | nt | nt | nt | nt
Cc1ccc(CSCCNC(=O)/C=C/c2ccccc2Cl)cc1 | 13 | -1.5 | 0.9 | 8 | 1 | 4
O=C(O)c1cnc(-c2ccccc2)nc1Sc1ccccc1 | 3 | -3.2 | 0.9 | 7 | 1.1 | -7
COc1ccc(N2C(=O)CC(NC3CCCCNC3=O)C2=O)cc1 (stereo unspecified) | 8 | 0.29 | nt | nt | nt | nt
O=c1oc2ccccc2n1CCCOc1ccccc1 | nt | -0.31 | 0.3 | 70* | 0 | 98*
CCCOn1nnnc1-c1ccccc1 | 9 | 0.17 | nt | nt | nt | nt
O=C(c1ccco1)N1CCN(C(=O)c2sccc2-c2ccccc2)CC1 | -4 | 2.7 | nt | nt | nt | nt
O=C(Nc1cc(C(F)(F)F)ccc1N1CCOCC1)c1n[nH]c(=O)c2ccccc12 | 4 | -0.95 | 1.1 | -9 | 1.1 | -6
CN(CC(=O)Nc1cccc2c1CCCC2)S(=O)(=O)c1ccccc1 | -1 | 0.04 | 2.3* | -128 | 0.7 | 26
O=C(O)C1CCCCC1C(=O)Nc1ccc(F)cc1F (stereo unspecified) | 2 | nt | 1 | -1 | 1 | -4
CCc1nnc(NC(=O)C2Cc3ccccc3CN2S(=O)(=O)c2cccs2)s1 (stereo unspecified) | 7 | -0.14 | 0.4 | 63* | 0.4 | 61*
CC(C)CC(=O)NN(C)c1nc(-c2ccccc2)nnc1C(F)(F)F | 8 | 1.1 | 0.7 | 26 | 0.2 | 78*
O=[N+]([O-])c1ccc(Cl)c(/C=N/N2CCN(c3ccccc3)CC2)c1 | 1 | nt | 2.9* | -194 | 0.8 | 17
NCCCCCc1nnc(SCc2cccc(Cl)c2)o1 | -5 | -0.86 | 0.7 | 32 | 0.4 | 65*
Cc1noc(C)c1CS(=O)(=O)c1ccc(Br)cc1 | 0 | nt | 0.9 | 6 | 0 | 98*
CCOC(=O)CN1C(=O)C2(OCCCO2)c2ccccc21 | 7 | 0.31 | 0.8 | 19 | 0.6 | 36
Cc1ccc2c(c1)NC(=O)C(CC(=O)NCc1ccc(F)cc1)O2 (stereo unspecified) | 0 | -0.045 | 0.9 | 6 | 0.8 | 15
COc1ccc(NC(=O)N2CCC(c3nc(-c4cccs4)no3)CC2)cc1 | 5 | nt | 0.5 | 55* | 0.3 | 69*
CCn1c(-c2cc(-c3ccc(OC(C)C)cc3)nc3ccccc23)n[nH]c1=S | 5 | -2.8 | 0 | 96* | 0.3 | 74*
Cc1cc(C)cc(NC(=O)c2ccc(CSc3nnc(C)s3)cc2)c1 | 5 | -11* | 2* | -98 | 0.6 | 36

High-throughput results as filed in PubChem.
